# rCAG binder = molecules binding r(CAG) RNA repeats. r(CAG) RNA repeat, TO-PRO-1 dye displacement fluorescence. inhibition, % at 3 µM. hit rate 1.3% among 370,000. AID 651821;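 active = inhibition above the plate cutoff, the mean of all test compounds on that plate plus 3 SD, cut at about 35% in these data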;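 note: 0% = DMSO alone and 100% = 100 µM mitoxantrone as full dye displacement; higher means more dye released from RNA so lower well fluorescence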
# SIAE primary = blocks human sialic acid acetylesterase; AID 1053197; Q9HAT2; inhibition, % at 9.66 µM; SIAE FP-Rh probe binding, fluorescence polarization; hit rate 0.69% among 370,000;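 active = inhibition above a cutoff: mean of compounds within the control limits plus 3 SD of those, cut at about 17% in these data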;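 note: 0% = plate median of compound wells and 100% = probe without SIAE protein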
# HTRA1 inhibitor = inhibitors of human serine peptidase HTRA1; Q92743; recombinant HTRA1, FP-rhodamine activity-based probe, fluorescence polarization; inhibition, % at 5.96 µM; hit rate 0.5% among 340,000; AID 504803; in the data active = inhibition above about 36%;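 note: 0% = enzyme with DMSO and 100% = wells lacking enzyme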
# TCR-CD3 inh = blocks the human TCR-CD3 interaction; TAMRA-labeled TCR probe fluorescence, biochemical; inhibition, % at 9.4 µM; hit rate 0.37% among 360,000; AID 651800; in the data active = inhibition above about 19%;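 note: recombinant mutant TCR 2C K166C tagged with TAMRA read by polarization; 0% = receptor in buffer alone and 100% = receptor with positive control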
# mABHD4 FP = inhibitors of mouse ABHD4. Q8VD66. purified mABHD4, FP-Rh probe fluorescence polarization. inhibition, % at 8.92 µM. hit rate 0.54% among 370,000;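 active = inhibition exceeding the mean over every tested compound plus 3 SD, cut at about 30% in these data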;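 note: 0% = plate median of compound wells and 100% = S159A mutant with DMSO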
# Target sequence (Q8VD66 whole entry, looked up): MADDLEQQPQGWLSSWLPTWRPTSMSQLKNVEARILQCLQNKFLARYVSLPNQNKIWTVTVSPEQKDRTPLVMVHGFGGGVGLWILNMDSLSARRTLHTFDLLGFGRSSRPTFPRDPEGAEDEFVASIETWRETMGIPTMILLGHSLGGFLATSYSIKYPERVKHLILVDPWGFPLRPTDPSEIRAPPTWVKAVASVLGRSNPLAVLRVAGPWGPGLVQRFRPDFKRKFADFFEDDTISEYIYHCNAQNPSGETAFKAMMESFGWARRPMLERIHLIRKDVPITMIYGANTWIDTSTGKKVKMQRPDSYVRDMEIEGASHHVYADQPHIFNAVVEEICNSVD
#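 System: mouse ABHD4 enzyme, wild type / Medium: HEPES pH 7.0, NaCl, Pluronic buffer / Reagent: FP-Rh activity-based fluorescent probe / Control set: S159A mutant high control, sample median low control / Detection: fluorescence polarization with parallel and perpendicular emission, 525/598 nm / Schedule: 45 min + 60 min at 25 °C / Compound dosing: 8.92 µM, single dose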
# SIAE inh conf = confirmation of human SIAE inhibitors | shares compounds with SIAE primary | SIAE FP-Rh activity-based probe, fluorescence polarization | inhibition, % at 9.66 µM | hit rate 13% among 2,300;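 active = mean inhibition of the replicates above the hit cutoff set in the primary screen, cut at about 17% in these data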;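 note: 0% = SIAE with DMSO and probe and 100% = probe without SIAE; inhibitors lower polarization as more probe stays unbound to SIAE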
# An asterisk follows results filed as active; / = no result shown; ! = not active in a repeat. Rows were chosen to be rich in hits. Some 2.5% of all compounds tested hit in one or more screens of this group.
SMILES,rCAG binder,SIAE primary,HTRA1 inhibitor,TCR-CD3 inh,mABHD4 FP,SIAE inh conf
CN(c1ccc(OCC(=O)OCC(=O)Nc2ccc([N+](=O)[O-])cc2)cc1)S(=O)(=O)c1cccs1,7.7,40.1*,-7.9,2.2,5.0,26.2*
COc1cc(C(=O)Nc2ccccc2C(=O)Nc2ccccn2)cc(OC)c1OC,3.3,2.6,7.0,8.5,-7.0,/
CC(=O)c1nn(-c2cccc(C)c2)cc1C(=O)c1cccc(Br)c1,-3.9,-6.3,-6.5,5.2,4.8,/
COc1ccc(C(=O)Nc2ccc(Nc3ccccc3)cc2)cc1[N+](=O)[O-],14.2,18.7*,11.7,-0.3,3.1,7.0
CSCCC(NC(=O)COc1ccccc1)C(=O)N1CCN(c2ccccc2O)CC1 (centres undefined),-5.0,17.8*,-1.8,-3.7,2.4,6.6
OC(CN1CCOCC1)C12CC3CC(CC(C3)C1)C2 (centres undefined),-3.4,-1.1,3.6,4.0,4.8,/
CS(=O)(=O)c1cnc(-c2ccccc2)nc1Sc1ccc(F)cc1,3.0,17.2*,-1.9,3.3,4.1,5.1
COc1cccc(/C=N/n2c(-c3cc(C)[nH]n3)n[nH]c2=S)c1,-3.1,-1.7,4.1,3.8,-8.4,/
CC(C)N(C(=O)Cn1c(=O)oc2ccccc21)c1ccccc1,-3.3,21.7*,2.2,12.1,-2.6,-1.5
CCOC(=O)[C@]12CCCC=C1N(Cc1cccc3ccccc13)C(=O)[C@H](CC(=O)NCCc1ccccc1OC)C2,11.5,53.0*,/,-8.2,-28.0,-6.5
O=[N+]([O-])c1cc(C(F)(F)F)ccc1NC1CCN(Cc2ccccc2)C1 (centres undefined),-5.3,7.7,-5.0,-0.4,-2.5,/
O=C(COc1ccccc1[N+](=O)[O-])N/N=C/c1ccc(O)c([N+](=O)[O-])c1,12.1,1.0,3.7,7.9,19.5,/
Cc1ccc(S(C)(=O)=O)cc1C(=O)Nc1ccc(S(=O)(=O)Nc2nccs2)cc1,20.1,23.9*,4.1,-2.9,24.2,0.9
O=C(Nc1ccccc1C(=O)Nc1ccccn1)c1cccc([N+](=O)[O-])c1,4.8,11.4,-9.1,-0.6,-2.0,/
CCCS(=O)(=O)c1c(S(=O)(=O)CCC)c2c(N)cccn2c1C(=O)OC,23.9,11.4,2.9,-3.0,2.5,/
COc1ccccc1/C=C1\SC(=S)N(CCC(=O)NC2=NCCS2)C1=O,2.0,-2.9,-5.6,-1.6,-2.3,/
FC(F)(F)c1ccc2c(c1)NCC1CCCN21 (centres undefined),-2.4,17.6*,2.6,-1.8,29.1,2.5
C/C(=N\Nc1ccc(Cl)c(C(=O)O)c1)c1cc2ccccc2o1,21.9,-5.9,-2.2,-5.2,12.8,/
Cc1cccc(-c2nc(Nc3ccc(N4CCOCC4)cc3)c3ccccc3n2)c1,8.3,30.4*,15.3,-2.5,9.0,6.1
C=CCOc1ccc(CNn2cn[nH]c2=S)cc1OCC,-1.0,46.7*,1.9,4.1,4.8,-3.6
COc1cc(NS(=O)(=O)c2ccc(NC(=S)NC(C)=O)cc2)nc(OC)n1,10.5,-7.5,/,-1.9,-9.6,/
COc1ccccc1NC(=O)CN1CCN(CC(=O)Nc2ccc(Cl)c(C(F)(F)F)c2)CC1,-2.7,-7.1,-32.8,5.7,-5.6,/
Cc1nn(C(=O)c2cc([N+](=O)[O-])ccc2Cl)c(C)c1Br,-2.9,-1.8,0.5,1.2,-0.2,/
O=C(CN1CCCc2ccccc21)Nc1ccccc1[N+](=O)[O-],0.4,-1.5,0.9,-0.4,-7.0,/
Cc1cc(=O)oc2cc(OCC(=O)Nc3ccc(N4CCC(C)CC4)cc3)ccc12,4.4,3.0,7.9,2.3,0.5,/
SMILES,rCAG binder,SIAE primary,HTRA1 inhibitor,TCR-CD3 inh,mABHD4 FP,SIAE inh conf
COc1ccc(-c2nc(-c3ccc4c(c3)OCO4)[nH]c2-c2ccc(OC)cc2)cc1,5.2,19.2*,6.8,3.7,12.9,0.5
CCCCCCCCCCOC(=O)Cn1c(COc2ccc(OC)cc2)[n+](C)c2ccccc21,/,/,17.7,/,/,/
CCOCN(C(=O)Cn1cnc2ccccc21)c1c(C)cccc1CC,-7.1,18.3*,-3.5,-4.8,2.7,-1.7
O=C(CN1CCN(S(=O)(=O)c2ccc3c(c2)OCCO3)CC1)Nc1cccc(F)c1,-3.0,18.8*,-2.5,4.2,2.5,0.3
COc1ccc2cc(CNCCOCCOCCNCc3ccc4cc(OC)ccc4c3)ccc2c1,5.2,2.1,13.4,1.7,29.1,/
COC1=C(Br)C(=O)c2ncccc2C1=O,4.8,22.1*,18.1,2.6,10.8,-1.0
CC1CCCCN1C(=O)COC(=O)CNC(=O)c1ccc(Cl)cc1Cl (centres undefined),-3.3,5.8,6.3,6.2,3.8,/
CCC(C)[C@H](NC(=O)Nc1ccccc1F)C(=O)OC (some centres undefined),2.1,22.1*,-1.7,6.3,3.1,-0.3
CN(C)CCCNc1nc2cc(-c3cccc(Cl)c3)sc2c(=O)n1C,14.8,-13.7,/,7.5,6.1,/
CNc1ccc(OC)cc1-n1cnc(-c2ccc([N+](=O)[O-])cc2)c1,0.7,19.8*,-2.0,1.5,2.4,8.4
CCCc1c(C(=O)NNc2ccccc2OC)cnn1-c1ccccc1,-3.4,18.2*,8.7,-6.4,2.9,2.9
COC(=O)Oc1ccc(/C=N/NC(=O)CN(c2ccccc2Br)S(C)(=O)=O)cc1OC,-4.8,21.7*,8.2,-1.3,-0.6,15.2
O=c1[nH]c2ccccc2c(=O)c2ccccc12,1.4,-3.2,-1.0,1.7,3.6,/
O=C(CSc1nnc(-c2ccccn2)o1)Nc1cccc(Cl)c1,0.6,-0.2,2.9,3.4,4.7,/
O=C(COC(=O)C1CCN(S(=O)(=O)c2ccc3c(c2)OCCO3)CC1)Nc1cccc2ccccc12,1.7,17.6*,2.2,-1.7,-0.5,-0.6
COC(=O)C(NNc1ccc(F)cc1)(NC(=O)c1ccccc1)C(F)(F)F (centres undefined),-5.2,-0.5,-3.8,1.8,3.6,/
CC(C)C(C(=O)N1CCN(Cc2ccccc2)CC1)c1ccccc1 (centres undefined),0.5,4.3,4.7,-2.9,-2.5,/
CCCCNC(=O)CCC(=O)Nc1ccc2nc(N3CCOCC3)cc(C)c2c1,-7.5,24.1*,-4.7,-3.2,-1.0,-0.8
Cc1cc(-c2csc(NC(=O)c3ccccc3C(F)(F)F)n2)c(C)n1Cc1ccccc1,18.5,-2.1,-6.0,-4.7,-4.8,/
CCOc1ccc2c(c1)c(N=Nc1cccc(C(=O)O)c1)c(O)n2C,11.0,-6.0,-1.6,2.5,23.9,/
CSc1nc(-c2ccc(Cl)cc2)nc(N)c1C#N,1.6,-3.3,/,1.9,-2.0,/
Cc1cc[n+](-c2[nH]c(=O)sc2/C=N/N=C(\[O-])CCn2c3ccccc3c3ccccc32)cc1,21.0,24.3*,/,-5.3,14.4,10.9
COc1cc(/C=C/C(=O)O)cc(S(=O)(=O)NC2CCCC2)c1OC,5.5,-0.6,3.3,-13.0,-3.5,/
c1csc(C2=Nn3c(nnc3-c3ccncc3)SC2)c1,3.8,18.8*,2.7,-9.5,2.3,-0.8
Cn1nccc1C(=O)Nc1ccc(S(=O)(=O)N2CCCC2)cc1,-1.2,17.9*,5.3,-2.5,7.6,6.2
